Data reported in publication PMC8639468 (The Journal of Biological Chemistry, 2021).
Where no end group is shown, it is not given here.

What was measured:
MTT cytotoxicity assay = assay type: cell-based; conditions: human, HeLa cells
Outline: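 HeLa cells (1×10^4/well) grown 24 h, then exposed to serially diluted peptides for 1 h at 37 °C. Peptide removed; MTT added (5 mg/ml stock in PBS) in fresh medium for 4 h at 37 °C. Formazan dissolved in DMSO and read at 490 nm. Lethality = (Acon − A)/(Acon − Abl), using untreated cells and cell-free blank. IC50 from semilog curves, three independent measurements.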

HeLa cells = experiment: Saporin cytosolic delivery, MTT lethality; assay type: cell-based; conditions: SAP 10, 20, 50 μg/ml alone, 60 min
Outline: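 HeLa seeded at 1×10^4 cells/well and grown 24 h. Cells exposed to saporin, with or without vehicle peptide, for 1 h at 37 °C. After two PBS washes, cells kept in DMEM for 6 h at 37 °C. Viability read by MTT: formazan in DMSO at 490 nm, lethality calculated against untreated cells and cell-free blank.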

Substance	IC50 at 1 h (MTT cytotoxicity assay)	cell survival with saporin alone (HeLa cells)
KLLKLLKKELKLLK-NH2 [LP1]	> 128 µM	–
ILILILAAKLAKALKKEAKALK-NH2 [LP5]	13 µM	–
ILILAAKLLKALKKEAKLLK-NH2 [LP3]	12.5 µM	–
SAP: membrane-impermeable ribosome-inactivation protein, 28.6 kDa cargo	–	barely affected
ILILAAKLAKALKKEAKALK-NH2 [LP4]	> 128 µM	–
ILILAAKLLKLLKKELKLLK-NH2 [LP2]	1.3 µM	–
